Results collected from several papers.
Lines come from different studies, so protocols differ.
BRAF V600E: Serine/threonine-protein kinase B-raf (BRAF, Homo sapiens, UniProt P15056, V600E)
BRAF: Serine/threonine-protein kinase B-raf (BRAF, Homo sapiens, UniProt P15056)

| SMILES | target | observed | mode | method | concentration | inhibition |
| --- | --- | --- | --- | --- | --- | --- |
| COc1ccc(-c2csc(NN=C(CS(=O)(=O)c3ccccc3)c3ccc(F)cc3)n2)cc1 | BRAF V600E | enzyme activity | inhibitor | ATP luminescence | 10 nM | 25% |
| CN(C)C1CCN(CC#Cc2nn(C3CCCC3)c3nc(NCc4ccccc4)ncc23)C1 (stereo not drawn) | BRAF | enzyme activity | inhibitor | FRET | 1 µM | 1% |
| CS(=O)(=O)Nc1cccc(-c2csc(NC(=O)CSc3nc4nccnc4c(=O)n3CCc3ccccc3)n2)c1 | BRAF | enzyme activity | inhibitor |  | 10 µM | 1% |
| C=CC(=O)Nc1cc(Nc2nccc(Nc3cc(Cl)c(F)cc3C(C)(C)O)n2)c(OC)cc1N1CC[C@@H](N(C)C)C1 | BRAF | enzyme activity | inhibitor |  | 1 µM | 4% |
| Cn1cncc1C1=CN(c2ncnc3[nH]cnc23)CCS1 | BRAF | enzyme activity | inhibitor | radiometric | 2 µM | 35.1% |
| COc1cc2ncnc(Nc3ccc(Oc4ccccc4)c(C)c3C)c2cc1OC | BRAF | enzyme activity | inhibitor |  | 1 µM | 11% |
| Cc1ccc(N=Nc2sc(NN=C(CS(=O)(=O)c3ccccc3)c3ccc(C)cc3)nc2C)cc1 | BRAF V600E | enzyme activity | inhibitor | ATP luminescence | 10 nM | 29% |
| CCOc1cc(-c2nncn2C)ccc1Nc1ncc2cc(C)nc(NCC(C)(C)C)c2n1 | BRAF | cell-free assay |  | TR-FRET | 1 µM | ≤ 15% |
| Cc1ccc(C(CS(=O)(=O)c2ccccc2)=NNC2=NC(=O)C(=NNc3ccc(Cl)cc3)S2)cc1 | BRAF V600E | enzyme activity | inhibitor | ATP luminescence | 10 µM | 83% |
| O=C(CSc1nc2nccnc2c(=O)n1CCc1ccccc1)Nc1nccs1 | BRAF V600E | enzyme activity | inhibitor |  | 10 µM | -2% |
| Cc1ccc(C(CS(=O)(=O)c2ccccc2)=NN=C2N=C(c3ccc(Br)cc3)CS2)cc1 | BRAF V600E | enzyme activity | inhibitor | ATP luminescence | 1 µM | 79% |
| COc1cc(-c2cc(-c3ccc(N4CCNCC4)cc3)cnc2N)cc(OC)c1OC | BRAF V600E | enzyme activity | inhibitor |  | 1 µM | 18% |
